Hits are enriched below; roughly 9.4% of the tested compounds scored in any of these assays.
Beta apoptosis – beta cell apoptosis inhibition | INS-1E cytokine-induced death, ATP luminescence, 48 h; percent of positive-control rescue, neutral wells zero | protection from apoptosis, % (test concentration not listed) | actives 0.8% (n = 300,000);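 active = Every replicate reaches about 75%, or at least half do and their mean reaches it too, limit read from the data; inconclusive = At least half of replicates reach the limit but their mean does not; inactive = Under half of replicates reach the limit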;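 also: 0% = cytokine-treated negative control wells and 100% = positive control rescue; higher means more ATP so stronger rescue from cytokine killing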
CSC inhib – blocks cancer stem cells; cancer stem cell-like cells viability, luminescence; inhibition, % at 7.5 µM; actives 1.1% (n = 300,000); in the data active = inhibition above about 75%; inconclusive = no clear call, values can overlap the other calls; tested in HMLE shEcad cells
T cruzi repl – T. cruzi replication inhibition; T. cruzi beta-gal in NIH3T3, luminescence, 90 h; inhibition, % (test concentration not listed); actives 1.4% (n = 300,000); AID 1885;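 active = mean inhibition across valid replicates above about 55%, limit read from the data; inconclusive = mean below that limit but half or more replicates reach it; inactive = mean below it, under half of replicates reach it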;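 also: signal also drops with host cell toxicity which is not excluded here; 0% = plate median of DMSO wells and 100% = zero luminescence signal; higher percent means less beta-gal luminescence so fewer parasites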
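Read-out: Parasite load inhibition, % | Test system: Mouse NIH/3T3 fibroblasts infected with β-gal-expressing T. cruzi Tulahuen C4 | Amount: 5,000 cells/well | Medium: DMEM, 2% fetal bovine serum | Signal: GalScreen β-gal luminescence, detergent lysis, 60 min | Timing: 3 h attach, ≥90 h co-culture | Also added: Tulahuen C4 trypomastigotes, 5000/well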
Mdm2 MdmX PPI – inhibitors of human Mdm2/MdmX interaction | inhibition, % at 8 µM | SaOS-2 split-luciferase Mdm2/MdmX complementation, luminescence | actives 3% (n = 330,000);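 active = inhibition of at least 50% at 8 µM in the primary screen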
Lmaj promast – inhibitors of Leishmania major promastigote growth; Leishmania major promastigotes, resazurin fluorescence viability; inhibition, % at 10 µM; actives 9% (n = 200,000); AID 1063; in the data active = inhibition above about 50%;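 also: promastigotes grown with compound for 44 hours at 28 °C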
SKKanGAS inh – inhibitors of SKKanGAS S. pyogenes growth in kanamycin (SK-promoter or general growth effect); inhibition, % at 7.5 µM; AID 1662; actives 1.3% (n = 300,000); BacTiter-Glo, 6 h;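 active = mean replicate score, as percent of positive control median, at least 50; inconclusive = mean below 50 but one replicate at or above 50; inactive = mean and every replicate below 50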;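 also: strain carries kanamycin resistance gene driven by streptokinase promoter and grows in 40 µg/ml kanamycin; loss of luminescence reflects streptokinase promoter inhibition or plain growth inhibition; 0% = median of DMSO wells and 100% = positive control at its reference dose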
Starred values were filed as active, the others as inactive; ? = inconclusive; / = no result shown.

SMILES	Beta apoptosis	CSC inhib	T cruzi repl	Mdm2 MdmX PPI	Lmaj promast	SKKanGAS inh
COc1ccc(S(=O)(=O)N2CCN(c3nc(-c4cccnc4)nc4ccccc34)CC2)cc1	-0.8	/	/	-22.9	/	/
CCN(CC)CCN(C(=O)c1ccc2c(c1)OCCO2)c1nc2ccc(C)cc2s1	-9.0	13.5	68.6*	-0.5	/	-0.1
COCCN1CN(S(=O)(=O)c2cccc(Cl)c2)c2nc3ccccc3nc21	-11.5	-12.4	9.9	12.2	/	9.6
COc1ccc2cc(C(c3nnnn3C3CCCCC3)N3CCCCCC3)c3nnnn3c2c1 (stereo unspecified)	-6.7	-0.5	5.8	45.7	21.1	1.5
CC(C)(CN1CCc2ccccc2C1)NS(=O)(=O)c1ccc(Cl)cc1	-3.9	28.9	13.1	5.9	/	-1.0
Cc1cc2nn(-c3cccc4ccccc34)nc2cc1N	19.5	-5.7	-2.9	-49.0	3.4	-1.8
COC(=O)[C@]1(Cc2ccccc2)N[C@H](CN(C)S(=O)(=O)c2ccc(C(C)(C)C)cc2)[C@@H]2C(=O)N(C)C(=O)[C@@H]21	2.8	/	/	22.2	/	/
COc1ccc(C(=O)Nc2ccc(N3CCN(C(=O)c4ccccc4)CC3)cc2)cc1[N+](=O)[O-]	6.0	-8.4	?	8.7	13.8	6.6
CCCCC1CCC(C(=O)OCC(=O)N(CCOC)c2c(N)n(Cc3ccccc3)c(=O)[nH]c2=O)CC1 (stereo unspecified)	-6.3	0.1	8.5	7.3	/	-4.8
CCOC(=O)c1c(C)n(-c2ccc(C)cc2)c2c(CC(C)=O)c(Br)c(OC)c(O)c12	-0.6	/	-2.4	27.7	-0.7	-4.4
CCOc1ccc(NC(=O)COc2ccc(C(=O)NC(C)c3ccc(S(N)(=O)=O)cc3)cc2OC)cc1 (stereo unspecified)	/	-4.1	4.0	25.5	/	9.6
CCN(C(=O)CSc1nc2ccccc2[nH]1)C1CCS(=O)(=O)C1 (stereo unspecified)	-1.9	-10.6	/	10.4	/	/
COc1ccc(C(CNC(=O)c2cccc(NC(=O)c3cccs3)c2)N2CCCC2)cc1 (stereo unspecified)	-4.3	-0.4	/	-7.1	/	/
COc1ccc2[nH]c(C)c(CCNC(=S)Nc3ccc(C)cc3)c2c1	-4.6	1.0	29.3	22.4	91.7*	-13.3
Cc1csc(NC(=O)c2cnccn2)n1	0.0	-2.8	3.9	8.2	-7.4	3.0
CC(C)(C)OC(=O)NCc1ccc(CNC(=O)c2nc[nH]c2C(=O)NCc2ccc(CNC(=O)OC(C)(C)C)cc2)cc1	47.9	/	/	16.8	/	/
O=C(COC(=O)c1ccc([N+](=O)[O-])o1)Nc1cccc(S(=O)(=O)N2CCCCC2)c1	23.3	0.2	-5.3	21.5	-9.0	4.6
COc1ccc(CNCC(O)(c2ccc(Cl)cc2)c2ccc(Cl)cc2)cc1	34.3	-11.2	48.9	24.3	100.5*	59.2*
O=C1CSC(=S)N1	4.3	1.8	-1.5	16.5	/	-1.6
Cc1ccc2nc(NCCCN3CCOCC3)c(C=NCCCN3CCOCC3)c(=O)n2c1	/	/	-1.6	/	78.7*	-6.3
CC(C)Oc1ccc(C(=O)Nc2nnc(C3=COCCO3)o2)cc1	/	22.4	7.1	22.4	/	72.7*
O=C(NCC(c1cccnc1)N1CCN(c2ccccc2F)CC1)c1ccccc1 (stereo unspecified)	-1.2	11.4	47.5	1.1	83.5*	-1.1
COc1cccc(Nc2nc(-c3ccc(O)cc3)cs2)c1	7.1	116.6*	25.4	-72.2	19.1	3.5
CCOC(=O)c1ccc(NC2=CC(=O)C(=O)c3ccccc32)cc1	39.6	-6.9	47.2	33.6	99.7*	69.9*
O=C(/C(=C/O)N=Nc1ccccc1)c1ccc(Cl)cc1	27.4	71.3	-30.1	35.3	37.4	-3.4
SMILES	Beta apoptosis	CSC inhib	T cruzi repl	Mdm2 MdmX PPI	Lmaj promast	SKKanGAS inh
COc1ccc(N(CC(=O)NC2CCCCCC2)S(=O)(=O)c2ccc(C)cc2)cc1OC	/	-7.7	9.8	11.4	/	3.8
COc1ccccc1NC(=O)N(Cc1cccs1)Cc1cc2cc3c(cc2[nH]c1=O)OCO3	0.9	-18.1	13.7	21.4	7.0	12.5
CSc1ccc(CNc2ccc(Cl)cc2)cc1	-6.8	-13.3	36.8	-19.2	99.9*	26.1
Cc1c(C(=O)NCc2ccc3c(c2)OCO3)oc2ccc(S(=O)(=O)N3CCCCCC3)cc12	/	3.8	55.4*	26.5	39.6	-3.7
Cc1noc(C)c1S(=O)(=O)N1CCC(C(=O)O)CC1	-4.8	-9.4	/	-9.7	/	/
C#CCOCCOCCOCCNc1nc(N2CCN(C(=O)[C@H]([C@@H](C)CC)n3cc([C@@H](N)Cc4ccc(O)cc4)nn3)CC2)nc(N2CCN(C(=O)[C@H](CCCCN)n3cc([C@@H](N)CC(C)C)nn3)CC2)n1	-3.4	-11.8	-9.1	36.2	-5.0	9.4
CCCC(=O)N1CCN(c2ccc(NC(=O)c3ccc([N+](=O)[O-])o3)cc2Cl)CC1	/	/	56.6*	/	100.7*	3.2
C/C(=N\NC(=O)c1ccccc1F)c1cccc(NC(=O)c2ccc(C)cc2)c1	-1.2	11.0	2.3	-26.0	/	5.2
C=Cc1ccc(Cn2nc(-c3ccc(C)cc3)ccc2=O)cc1	-3.0	23.0	-17.1	13.8	/	32.7
C=CCC1(NCc2ccco2)CCN(CC)CC1	-7.3	-6.9	-10.5	18.2	0.3	1.2
O=[N+]([O-])c1cccnc1N1CCC(c2cc(-c3ccc(Cl)cc3Cl)n[nH]2)CC1	1.2	106.0*	44.2	25.0	11.6	80.4*
Cc1ccnc(NC(c2ccccn2)c2c(C)[nH]c3ccccc23)c1 (stereo unspecified)	-47.8	2.9	-4.2	49.8	74.1*	7.7
CC1=CC2CC1C1C(=O)N(c3ccc(S(=O)(=O)Nc4nc(C)cc(C)n4)cc3)C(=O)C21 (stereo unspecified)	-4.6	-7.3	-6.2	16.9	52.0*	-1.6
CCc1ccc(CNc2ccc(O)cc2)cc1	7.2	13.6	-9.5	27.9	97.7*	10.8
Cc1ccc(OCC(O)CN2CCOCC2)cc1 (stereo unspecified)	-3.7	-5.1	-12.6	13.5	/	0.2
CCN(CC)C(=O)C1CCCN(C(=O)Nc2ccc(NC(=O)N3CCCC(C(=O)N(CC)CC)C3)cc2)C1 (stereo unspecified)	-9.7	-7.5	-18.8	-1.9	-4.1	-12.6
O=C(O)CN1C(=O)/C(=C\c2ccccc2OCc2ccc(Cl)cc2Cl)SC1=S	-1.9	48.3	1.0	14.4	/	70.7*
CCO[C@@H]1OC(C(=O)NCc2ccccc2)=C[C@H](c2coc3ccccc3c2=O)[C@H]1CCCO	-11.0	-18.2	-5.7	22.0	3.9	-2.4
Cc1cccc(OCCCCCNCCO)c1	-5.7	19.1	8.9	-11.3	99.0*	1.1
CCOC(=O)C1=C(C)Nc2sc(C(=O)c3ccc(OC)cc3)c(N)c2C1c1ccc(C(=O)OC)cc1 (stereo unspecified)	1.0	14.1	17.7	6.7	71.4*	19.9

Screening results (PubChem)
